Several values for one entry are separate records, joined by “and”; a condition that tells them apart may be missing. Equal entries are not always repeated.
Experiments:
[1] = organism: Mus musculus; assay: Tumor weight inhibition against EMT6 mammary carcinoma cells
[2] = system: Mus musculus; assay: Ratio of mean tumor volume of treated groups to that of the mean of total untreated controls in the subcutaneous Lewis Lung Carcinoma model at a dose of 2400-2512 (mg/kg)/day; format: functional
Method in brief: (§1)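 Mice bearing sc Lewis lung carcinoma (groups of 10) received the saline-dissolved agent daily on days 1-5, 1-8 or 1-10, ip or sc. Perpendicular tumor diameters were measured with vernier calipers on day 14, and volume was taken as 0.5 × length × width². T/C is treated mean volume over the mean of all untreated controls (3-4 groups of 10), pooled across experiments as mean ± SE.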

[3] = system: Mus musculus; assay: Average proportion of total treated mice without palpable tumors was determined in the subcutaneous Lewis Lung Carcinoma model at a dose of 158-251 (mg/kg)/day; format: functional
Method in brief: (§2)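 Sc-implanted Lewis lung carcinoma in mice, groups of 10. Agent dissolved in sterile saline and given daily on days 1-5, 1-8 or 1-10, ip or sc (0.5 mL/mouse). Each experiment had 3 or 4 untreated control groups of 10. The read-out was the average proportion of treated mice without palpable tumor on day 14, pooled over independent experiments as mean ± SE.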

[4] = organism: Mus musculus; assay: Increase in mean life span was measured against colon carcinoma 26 cells; format: functional, Colon 26
Method in brief: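 Colon carcinoma 26: 0.5 mL of 1% brei implanted sc or ip in groups of 10 CD2F1 mice. Drug given ip in sterile saline, 0.5 mL/mouse, at or below the maximally tolerated dose for the schedule. Mean life span excludes long-term tumor-free survivors. Animals held 60 days; Student's t test against untreated controls.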

[5] = organism: Mus musculus; assay: Increase in mean life span was measured against EMT6 mammary carcinoma cells; format: functional
Method in brief: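 EMT6 given as sc trochar implants in C3H mice, groups of 10. Drug given ip in sterile saline, 0.5 mL/mouse, at or below the maximally tolerated dose for the schedule. Mean life span excludes long-term tumor-free survivors. Animals held 60 days after implantation; Student's t test against untreated controls.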

[6] = organism: Mus musculus; assay: Increase in mean life span was measured against ADJ-PC6 plasmacytoma cells; format: functional
Method in brief: (§3)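 10^6 Trypan blue-excluding cells implanted ip (P815 sc) in groups of 10 mice: B6D2F1 for L5178Y and P815, BALB/c for ADJ-PC6, C3H for Gardner. Drug given ip in sterile saline, 0.5 mL/mouse, at or below the maximally tolerated dose for the schedule. ILS excludes long-term tumor-free survivors. Animals held 60 days; Student's t test against untreated controls.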

[7] = organism: Mus musculus; assay: Tumor weight inhibition against Nettesheim lung carcinoma cells
[8] = organism: Mus musculus; assay: Increase in mean life span was measured against Gardner lymphosarcoma cells; format: functional
Method in brief: as §3

[9] = system: Mus musculus; assay: Ratio of mean tumor volume of treated groups to that of the mean of total untreated controls in the subcutaneous Lewis Lung Carcinoma model at a dose of 158-251 (mg/kg)/day; format: functional
Method in brief: as §1

[10] = organism: Mus musculus; assay: Increase in mean life span was measured against M5076 ovarian tumor; format: functional
Method in brief: (§4)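 Tumor brei, 10%, 0.5 mL, implanted sc in groups of 10 mice: CD2F1 for Nettesheim and Madison, B6D2F1 for M5076. M5076 also implanted ip with the same inoculum; Madison im at 0.2 mL. Drug given ip in saline, 0.5 mL/mouse, at or below the maximally tolerated dose. ILS excludes long-term survivors. Animals held 60 days; t test.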

[11] = system: Mus musculus; assay: Percent increase of mean life span of treated groups relative to the mean of the untreated control groups in the subcutaneous Lewis Lung Carcinoma model at a dose of 900-1000 (mg/kg)/day; format: functional
Method in brief: (§5)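 Lewis lung carcinoma model in mice, groups of 10. Dosing daily on days 1-5, 1-8 or 1-10, ip or subcutaneous. Dose ranges pooled from nine independent experiments run at different levels. ILS is the percent increase in mean life span, excluding cures, over the mean of 3 or 4 untreated control groups of 10. Survivors scored at day 60.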

[12] = system: Mus musculus; assay: Proportion of survivors was determined on the 60th day at a dose of 300-400 (mg/kg)/day; format: functional
Method in brief: as §5

[13] = organism: Mus musculus; assay: Tumor weight inhibition against colon carcinoma 38
[14] = organism: Mus musculus; assay: Tumor weight inhibition against P815 mastocytoma cells
[15] = system: Mus musculus; assay: Average proportion of total treated mice without palpable tumors was determined in the subcutaneous Lewis Lung Carcinoma model at a dose of 500-600 (mg/kg)/day; format: functional
Method in brief: as §2

[16] = system: Mus musculus; assay: Proportion of survivors was determined on the 60th day at a dose of 500-600 mg/kg/day; format: functional
Method in brief: as §5

[17] = system: Mus musculus; assay: Proportion of survivors was determined on the 60th day at a dose of 900-1000 mg/kg/day; format: functional
Method in brief: as §5

[18] = system: Mus musculus; assay: Percent increase of mean life span of treated groups relative to the mean of the untreated control groups in the subcutaneous Lewis Lung Carcinoma model at a dose of 100-125 mg/kg/day; format: functional
Method in brief: as §5

[19] = system: Mus musculus; assay: Proportion of survivors was determined on the 60th day at a dose of 100-125 mg/kg/day; format: functional
Method in brief: as §5

[20] = system: Mus musculus; assay: Average proportion of total treated mice without palpable tumors was determined in the subcutaneous Lewis Lung Carcinoma model at a dose of 1200-1500 (mg/kg)/day; format: functional
Method in brief: as §2

[21] = organism: Mus musculus; assay: Increase in mean life span was measured against Madison 109 lung carcinoma cells; format: functional, M109
Method in brief: as §4

[22] = organism: Mus musculus; assay: Tumor weight inhibition against B16 melanoma cells
[23] = organism: Mus musculus; assay: Increase in mean life span was measured against L5178 Y leukemia cells; format: functional
Method in brief: as §3

[24] = system: Mus musculus; assay: Ratio of mean tumor volume of treated groups to that of the mean of total untreated controls in the subcutaneous Lewis Lung Carcinoma model at a dose of 100-125 (mg/kg)/day; format: functional
Method in brief: as §1

[25] = organism: Mus musculus; assay: Increase in mean life span was measured against M5076 ovarian tumor cells; format: functional
Method in brief: as §4

[26] = system: Mus musculus; assay: Average proportion of total treated mice without palpable tumors was determined in the subcutaneous Lewis Lung Carcinoma model at a dose of 2400-2512 (mg/kg)/day; format: functional
Method in brief: as §2

[27] = system: Mus musculus; assay: Ratio of mean tumor volume of treated groups to that of the mean of total untreated controls in the subcutaneous Lewis Lung Carcinoma model at a dose of 300-400 (mg/kg)/day; format: functional
Method in brief: as §1

CC(c1ccccc1)C1C(=O)NC(=O)C1CCC(C(N)=O)C(CCC(CC(=O)O)C(N)=O)C(=O)O.N.N (configuration not stated)
TWI [1]: 14
T/C [2]: 0.1
Average proportion [3]: 0.14
ILS [4]: 48% and 31% and 75%
ILS [5]: 13%
ILS [6]: 24%
TWI [7]: 39
ILS [8]: 4%
T/C [9]: 0.58
ILS [10]: 20%
ILS [11]: 19%
Proportion of survivors [12]: 0.09
TWI [13]: 44
TWI [14]: 60 and 53
Average proportion [15]: 0.29
Proportion of survivors [16]: 0.12
Proportion of survivors [17]: 0.21
ILS [18]: 12%
Proportion of survivors [19]: 0.04
Average proportion [20]: 0.48
ILS [21]: 27% and 23% and 20%
TWI [22]: 74
ILS [23]: 5%
T/C [24]: 0.62
ILS [25]: 40%
Average proportion [26]: 0.6
T/C [27]: 0.4
